# Bioassay records as filed in PubChem.
# TAAR1 antag: human TAAR1 antagonism; CHO RD-HGA16 TAAR1, Fluo-8 calcium fluorescence, antagonist; 360,000 compounds, 1.5% hits; inhibition, % at 3 µM;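 active means inhibition above a per-plate cutoff, the mean inhibition of test compounds on that plate plus 3 SD, cut at about 49% in these data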;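 further: 0% = DMSO plus EC80 beta-PEA response and 100% = DMSO alone without agonist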
#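 Material: RD-HGA16 CHO cells with stable hTAAR1 and Gα16; Dosing: single nominal final test compound concentration of 3 µM; Schedule: seeding 17-24 h prior, 75-min 37 °C, 30-min RT dye loading; Detection: kinetic Fluo-8 calcium fluorescence measurement; Measure: % inhibition from peak post-agonist over basal fluorescence ratio; Benchmarks: vehicle and agonist controls.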
# OXTR potentiate: potentiates the human oxytocin receptor response; activation, % at 3 µM; 320,000 compounds, 0.061% hits; CHO-OTR cells, Fluo-8 calcium fluorescence, potentiator mode; 0% = oxytocin EC15, 100% = EC100; P30559;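 active means activation above that plate's cutoff, the mean activation of tested compounds plus 3 SD, cut at about 6.6% in these data, passing the limit was not always enough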;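 further: 100% uses oxytocin at 75 nM as the full agonist control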
#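 Material: human OTR in CHO cells. Compound: 3.0 µM, one dose. Timing: compound 6 min at room temperature before oxytocin, 100 s read. Evaluation: % activation of max/min ratio relative to oxytocin controls. Replication: single well per compound, singlicate. Signal: Fluo-8 calcium dye fluorescence.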
# OXTR ag: activates the human oxytocin receptor | AID 2435 | P30559 | CHO-OTR cells, Fluo-8 calcium fluorescence; normalized: DMSO 0%, oxytocin 100% | 320,000 compounds, 0.32% hits | activation, % at 3 µM;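 active means activation above the mean of all tested compounds plus 3 SD, cutoff set per screening run, cut at about 20% in these data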;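 further: peak over basal fluorescence ratio from a 100 s FLIPR kinetic read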
# V1R ag counter: counter-screen for oxytocin receptor agonists: human V1a receptor agonists; P37288; CHO-V1R cells, Fluo-8 calcium fluorescence, agonist mode; 0% DMSO, 100% 3 nM vasopressin; 320,000 compounds, 0.25% hits; activation, % at 3 µM;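 active means activation above the mean activation of all tested compounds plus 3 SD, per screening run, cut at about 20% in these data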;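 further: signal is peak over basal fluorescence ratio across a 100 second FLIPR read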
# Target sequence (P37288 whole entry, looked up): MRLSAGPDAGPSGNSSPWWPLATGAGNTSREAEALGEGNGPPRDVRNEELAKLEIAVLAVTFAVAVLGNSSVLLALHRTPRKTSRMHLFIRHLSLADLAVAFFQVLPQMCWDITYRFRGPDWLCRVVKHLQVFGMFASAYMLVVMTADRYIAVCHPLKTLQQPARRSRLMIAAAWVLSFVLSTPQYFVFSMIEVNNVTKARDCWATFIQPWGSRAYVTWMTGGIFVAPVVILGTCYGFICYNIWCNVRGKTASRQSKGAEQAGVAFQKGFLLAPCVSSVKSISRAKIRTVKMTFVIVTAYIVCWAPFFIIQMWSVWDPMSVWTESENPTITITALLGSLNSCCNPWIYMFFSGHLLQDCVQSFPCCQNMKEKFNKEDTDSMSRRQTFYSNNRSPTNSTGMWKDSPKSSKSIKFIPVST
# TAAR1 agonist: agonists of human TAAR1. Q96RJ0. CHO RD-HGA16 TAAR1, Fluo-8 calcium fluorescence; vehicle wells 0%, saturating PEA agonist 100%. activation, % at 3 µM. 360,000 compounds, 0.99% hits;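 active means activation above the mean activation of all test compounds in the run plus 3 SD, cut at about 38% in these data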
#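 Test system: RD-HGA16 (CHO) cells co-expressing Gα16 and hTAAR1 / Benchmarks: DMSO vehicle as 0%, PEA at EC100 as 100% / Repeats: no replicates (n 1) / Measure: % activation from peak over basal fluorescence ratio, DMSO-to-PEA scaled / Timing: 17-24 h plating, Fluo-8 75 min 37 °C, 30 min RT / Technique: kinetic Fluo-8 calcium fluorescence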
# TAAR1 nonsel count: counter-screen for TAAR1 antagonists: nonselective antagonists. shares compounds with TAAR1 antag. counterscreen cell line, calcium fluorescence, antagonist mode. inhibition, % at 3 µM. 2,400 compounds, 77% hits. AID 651780; in the data active means inhibition above about 22%;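 further: CHO-Ga16 host cells stimulated with ATP at an EC80 level; 0% = agonist EC80 plus vehicle and 100% = vehicle without agonist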
# TAAR1 ant conf: human TAAR1 antagonism, confirmed; shares compounds with TAAR1 antag; TAAR1-expressing cells, fluorescence antagonist read-out; inhibition, % at 3 µM; 2,400 compounds, 40% hits; AID 651785; in the data active means inhibition above about 49%;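 further: CHO-Ga16 host cells challenged with agonist PEA near its EC80; 0% = agonist at EC80 plus vehicle and 100% = vehicle with no agonist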
# Ga16 nonsel ag: nonselective Ga16 agonism, counter-screen. shares compounds with TAAR1 antag. Ga16-expressing cells, calcium fluorescence, agonist counterscreen. activation, % at 3 µM. 2,400 compounds, 18% hits; in the data active means activation above about 12%;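 further: 0% = vehicle wells and 100% = saturating stimulus response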
# TAAR1 ag count: TAAR1 agonism, antagonist counter-screen; shares compounds with TAAR1 antag; hTAAR1 cell line, fluorescence activation, agonist mode; activation, % at 3 µM; 2,400 compounds, 2% hits; AID 651955; in the data active means activation above about 37%;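 further: CHO cells stably expressing TAAR1 with calcium dye readout; 0% = DMSO vehicle and 100% = full agonist response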
# Active calls of the source: *; . = no result given. Hits are enriched below; roughly 2.3% of the tested compounds scored in any of these assays.
SMILES,TAAR1 antag,OXTR potentiate,OXTR ag,V1R ag counter,TAAR1 agonist,TAAR1 nonsel count,TAAR1 ant conf,Ga16 nonsel ag,TAAR1 ag count
Cc1cccc(C)c1NC(=O)CCn1cnc2ccccc2c1=O,12,0,0,0,3,.,.,.,.
COc1ccc(CSc2ccc(-c3nc4ccccn4c3NCc3ccccc3)cc2OC)cc1,71*,-5,0,1,18,30*,48,4,9
NC(Cc1ccc(O)cc1)C(=O)NN=Cc1ccccc1Cl (centres undefined),-12,.,.,.,2,.,.,.,.
CCOc1ccc(/C=C2\SC(=S)N(NS(=O)(=O)c3ccccc3)C2=O)cc1OC,75*,1,0,0,5,23*,53*,4,2
Cc1ccc(S(=O)(=O)N(C)c2ccc(OC(=O)CN3C(=O)NC4(CCCC4)C3=O)cc2)cc1,12,-6,7,8,6,.,.,.,.
O=C(NC1CC1)C1=C[C@H](c2csc3ccccc23)C[C@H](OCc2ccc(CO)cc2)O1,58*,-6,3,4,34,26*,44,16*,23
CC1CCN(c2ccc(C(=O)Nc3ccc4c(c3)OCO4)cc2[N+](=O)[O-])CC1,51*,-2,-2,-1,0,29*,51*,2,3
Cc1nc2ccccc2c(=O)n1NC(=O)C1CCCCC1,2,-4,-1,0,-3,.,.,.,.
CCOC(=O)N1CCC(NC(=O)c2ccc3c(c2)sc2nc(-c4ccccc4)cn23)CC1,57*,-4,1,4,17,31*,35,10,8
O=C(CC[C@H]1O[C@@H](n2ccc(=O)[nH]c2=O)[C@H](O)[C@@H]1O)N[C@H](Cc1ccccc1)C(=O)NCc1ccc2c(c1)OCO2,-25,.,.,.,4,.,.,.,.
CCOc1ccc(NC(=O)CN(C)C(=O)C2CC(=O)N(CCc3ccc(OC)c(OC)c3)C2)cc1OCC (centres undefined),100*,.,.,.,-2,-3,-4,8,11
Cc1ccc(S(=O)(=O)NC(CC(C)C)C(=O)Oc2ccc3c4c(c(=O)oc3c2)CCC4)cc1 (centres undefined),67*,-12,1,1,10,26*,45,6,4
COc1ccc(C#Cc2ccc(C3=CC(=O)CC(C)(C)C3=O)cc2)cc1,81*,.,.,.,5,28*,43,4,3
COc1cc(OC)c(C(=O)OCC(=O)c2ccc3c(c2)NC(=O)CO3)cc1OC,13,-3,3,2,12,.,.,.,.
COc1ccc(-n2nc(C(=O)NCC(=O)N3CCCC(C)C3)c3ccccc3c2=O)cc1Cl (centres undefined),41,-8,-2,-2,18,.,.,.,.
COC(=O)[C@]12C[C@H](CC(=O)N3CCN(C(=O)c4ccco4)CC3)C(=O)N(Cc3ccc4c(c3)OCO4)C1=C[C@H](C(C)(C)C)O[C@@H]2C,-17,.,.,.,2,.,.,.,.
O=S1(=O)c2cc(Cl)ccc2N2CCC[C@@H]2CN1Cc1ccc(Cl)c(Cl)c1,-12,.,.,.,2,.,.,.,.
COc1cc(CNC2CCCCCC2)cc(OC)c1O,-2,-2,0,0,4,.,.,.,.
COC(=O)c1ccc(COc2cccn3c(N(C)C(=O)CCC4CCCC4)c(C)nc23)cc1,68*,.,.,.,4,34*,55*,7,12
O=C(c1ccc(CS(=O)Cc2ccc(Cl)cc2)o1)N1CCN(c2ccc(F)cc2)CC1 (centres undefined),72*,-11,3,7,24,15,11,4,5
